# Measurements from ChEMBL document CHEMBL4138048, “Synthesis of substituted 2H-benzo[e]indazole-9-carboxylate as a potent antihyperglycemic agent that may act through IRS-1, Akt and GSK-3β pathways” (Medchemcomm, 2017).
# Activity calls are given as the source filed them. The rule behind the calls is not given here.
# Test system: L6
# Assay: Stimulation of [3H]2-deoxyglucose uptake in rat L6 cells at 10 uM incubated for 16 hrs by scintillation counting method
# Assay type: functional, cell-based
# In short: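 L6 myotubes incubated with the compound […]; insulin at 100 nM for 20 min served as the positive control. Uptake of ³H-2-deoxyglucose measured and expressed as fold stimulation relative to the control condition.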
row,SMILES,Activity
1,COC(=O)c1c(SC)cc(-c2ccc(F)cc2)c2c1-c1cn(-c3ccccc3)nc1CC2,inactive
2,COC(=O)c1c(SC)cc(-c2ccc3ccc4cccc5ccc2c3c45)c2c1-c1cn(-c3ccccc3)nc1CC2,inactive
3,COC(=O)c1c(S(C)(=O)=O)cc(-c2ccc(F)cc2)c2c1-c1cn(-c3ccccc3)nc1CC2,inactive
